Test results reported in the RNAGym collection of RNA variant scans (doi:10.1126/science.aae0568).
Variants at the floor of the assay were thinned out.

B1: tRNA (parent)
chain: GUUCCGUUGGCGUAAUGGUAACGCGUCUCCCUCCUAAGGAGAAGACUGCGGGUUCGAGUCCCGUACGGAACG

Variants of: B1
Assay: yeast fitness relative to wild type (ratio to wild type); higher = fitter; tRNA-Arg(CCU), competitive growth, 37 C, YPD
How it was run: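 Changes in genotype frequencies gave Darwinian fitness relative to wild type. Frequencies were read by 100-nucleotide paired-end sequencing of gene amplicons before and after pooled Saccharomyces cerevisiae strains, carrying tRNA-Arg(CCU) gene variants at the native locus, were competed in YPD at 37°C for 24 hours in six replicates. A genotype was kept only with ≥ 100 starting reads, and estimates < 0.5 were set to 0.5.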

| Variant | yeast fitness |
| --- | --- |
| G9A A40C A70U | 0.74 |
| G9A C46G | 0.993 |
| G9A U13A A69U | 0.811 |
| G9A U13A A69C | 0.809 |
| G9A G10C G25C C33U C62A C66U | ≤ 0.5 |
| G9A C62A C66U | ≤ 0.5 |
| G9A C46G C49U A69U | 1.11 |
| G9C A20G U35C A36G G58A G67A | ≤ 0.5 |
| G9A C22A U53A A57G | 0.554 |
| G9A U32G | 0.616 |
| G9A A37G A57U C66U | ≤ 0.5 |
| G9A C27G C31G A36U A40G G48A G52A C60A | 0.575 |
| G9A C11A G38C A40C | ≤ 0.5 |
| G9A A15G | 0.884 |
| G9C A15G | 0.633 |
| G9A C24G G41C U53C G58U | ≤ 0.5 |
| G9A C11G G50A G51A | ≤ 0.5 |
| G9C A20C C27U G39A G56A G58C | ≤ 0.5 |
| G9A C34U A69U | 0.549 |
| G9A U35A A43C | ≤ 0.5 |
| G9C A20G A36U | ≤ 0.5 |
| G9A C24U A65C | 0.536 |
| G9A A14C C22G A45C G51C U64C | ≤ 0.5 |
| G9A A45U G48A G56A | 0.701 |

| Variant | yeast fitness |
| --- | --- |
| G9A C31U A37C G63A | ≤ 0.5 |
| G9A G18A C24A G39A A43C | 0.558 |
| G9C A15U U28G C55G A69U | 0.599 |
| G9A C29U C46U C66U | 0.637 |
| G9A C22A A57G | 0.628 |
| G9A C22A C55U | 0.626 |
| G9A U47C G48C U59A C66A A69C | ≤ 0.5 |
| G9C A15U U28G A42U | ≤ 0.5 |
| G9C A14G C55G C61U | ≤ 0.5 |
| G9A C22U C30A C49A C55A C62U C66U | ≤ 0.5 |
| G9A G10C G17A G25A C31U | ≤ 0.5 |
| G9C A14G A45G | ≤ 0.5 |
| G9A C29U C46U G67C | 0.583 |
| G9A C11U G48A | 0.715 |
| G9A C31A A42C | 0.54 |
| G9A A21G C61U A65U | ≤ 0.5 |
| G9A G23A G25C U28C | ≤ 0.5 |
| G9C A14C U16C C27U C29A C33G C66A | 0.577 |
| G9C A14C A20U G23C C31U C55U | ≤ 0.5 |
| G9A G41A | 1.02 |
| G9C A15G A21U G56A A57G G67A | 0.593 |
| G9A C30A A42C | 0.562 |
| G9C A20G A42U G44C G50C | ≤ 0.5 |
| G9C A14U C27G C29U C46U C60G | 0.596 |

| Variant | yeast fitness |
| --- | --- |
| G9C A21G C60A | ≤ 0.5 |
| G9A A21G C29G C31A C34G | ≤ 0.5 |
| G9A C24U | 0.997 |
| G9A C24G | 0.594 |
| G9A U32C C33G A37G G52A C55U A65U | 0.583 |
| G9A A40C C49U | 0.713 |
| G9A A14G C29U U32A A43U | ≤ 0.5 |
| G9A C34U | 0.793 |
| G9A C34A | 0.704 |
| G9C A14U A42G | ≤ 0.5 |
| G9A C11G C24G C27A U28C A65U | ≤ 0.5 |
| G9A C30G U32C A40G G50C A57U | ≤ 0.5 |
| G9A U13A | 1.03 |
| G9A C29A A37G G58A | 0.571 |
| G9A U13C A21U A36G A40C A69U | ≤ 0.5 |
| G9A U13G A36G | 0.574 |
| G9A G17C A45U A65C | 0.583 |
| G9A G10A C31G G52A | 0.531 |
| G9A A65C | 0.93 |
| G9C A21G A69U | 0.512 |
| G9A C24G C49U C55G G58A | ≤ 0.5 |
| G9C A15U C24U U53G C62G | ≤ 0.5 |
| G9A A37G | 0.795 |
| G9A G25U A36U G56C A65C | 0.717 |

| Variant | yeast fitness |
| --- | --- |
| G9A C33G G44A C49G | 0.607 |
| G9A U26G A57U | 0.631 |
| G9A C11A G58C | ≤ 0.5 |
| G9A A37C A45U | ≤ 0.5 |
| G9A A21C G25C U64A G67A | ≤ 0.5 |
| G9A C11G C24G U32A G58C | ≤ 0.5 |
| G9C A14G A57U C60A C61G | ≤ 0.5 |
| G9A U59A | 0.936 |
| G9A U28C A37U U47A C61U | 0.871 |
| G9A G10A U28C | ≤ 0.5 |
| G9C A14U G48C A69U | ≤ 0.5 |
| G9A C34G U53C A57C A69U | ≤ 0.5 |
| G9A C22U C30U | 0.519 |
| G9A C22U C30G C61U A70U | ≤ 0.5 |
| G9A U19C A43U | 0.713 |
| G9A G10C G17A G25A | ≤ 0.5 |
| G9A A21U G44A C55G | 0.584 |
| G9A A42C G58A | 0.917 |
| G9A A14C A42G C49G U54C G63C A70U | ≤ 0.5 |
| G9A A36U G39A | 0.535 |
| G9A A20G A40C A42U A43C G48A | ≤ 0.5 |
| G9A C11U A36C G48C | ≤ 0.5 |
| G9A A21C C22A C66U | ≤ 0.5 |
| G9A C22G C31U A65C C66A | ≤ 0.5 |

| Variant | yeast fitness |
| --- | --- |
| G9A U16A G25C C46G | 0.588 |
| G9C A21C C29U | ≤ 0.5 |
| G9A A21C G25C | 0.565 |
| G9A G12C C31A C33G A45G A70U | ≤ 0.5 |
| G9A A14C C55U | ≤ 0.5 |
| G9A A21G A40G A43C U54A | ≤ 0.5 |
| G9A G38A A69C | 0.724 |
| G9A C34U C61G | 0.521 |
| G9A C49U A69U | 0.785 |
| G9A C24A C55A | ≤ 0.5 |
| G9C A15U U16C A36U A69C | ≤ 0.5 |
| G9A U28C G38A G44A G51C G58C | ≤ 0.5 |
| G9A A40U | 1.06 |
| G9A G50A C55U | 0.59 |
| G9A G25C C30U G51C G58U | ≤ 0.5 |
| G9C A21G C66U A69U | ≤ 0.5 |
| G9A A42G C62A | ≤ 0.5 |
| G9A C34G C66U | ≤ 0.5 |
| G9A A14G G23A G41C G51C | ≤ 0.5 |
| G9C A15U C31U U35C G51C G56A C62G | ≤ 0.5 |
| G9A U35C A42U | ≤ 0.5 |
| G9A C11U A36C A57G A65U | ≤ 0.5 |
| G9A C33U A36U U59A | ≤ 0.5 |
| G9A U54A | 0.696 |

| Variant | yeast fitness |
| --- | --- |
| G9A U16C C30G C34G A40G C61G A69G | ≤ 0.5 |
| G9A G52A C61U A69C | ≤ 0.5 |
| G9A C27G C31U C49G G58C | ≤ 0.5 |
| G9A A14C U32A A70G | ≤ 0.5 |
| G9A C31U A40G G52C A65G A69G | ≤ 0.5 |
| G9C A15C U35C U59A | 0.605 |
| G9A A21G U32G G39C G52C | ≤ 0.5 |
| G9A C31A A43U C61A | ≤ 0.5 |
| G9A C11U A36C C49G U53G | ≤ 0.5 |
| G9A U16C A20C A40G C55U | ≤ 0.5 |
| G9A U16C C29G C31A C33G G41A A43G | ≤ 0.5 |
| G9C A14G | 0.579 |
| G9A G48A G68C | 0.984 |
| G9A C34A A45C | 0.541 |
| G9A G12A C22U U53G | ≤ 0.5 |
| G9A G48A G50C | 0.581 |
| G9C A14U C24G U35G G50C | ≤ 0.5 |
| G9A G44A G48A G50C | ≤ 0.5 |
| G9A G10A C31G G52A C62A | ≤ 0.5 |
| G9A C11G C55G G63C G67C | 0.578 |
| G9A C29U U47A A65U | ≤ 0.5 |
| G9A C27G C29A C49G | ≤ 0.5 |
| G9A C49G | 0.896 |
| G9A C49A | 0.654 |

| Variant | yeast fitness |
| --- | --- |
| G9A C24A C49A A57C | ≤ 0.5 |
| G9A G67U | 0.863 |
| G9A A70G | 1.06 |
| G9A C33U A37U | 0.605 |
| G9A U26C C49U | 0.685 |
| G9C A14G U16G G23A C33A G44A C66U | ≤ 0.5 |
| G9A G23C A37G | ≤ 0.5 |
| G9A C33U A42C A69U | ≤ 0.5 |
| G9C A15C C34G | ≤ 0.5 |
| G9A C31A A42C A57G | 0.522 |
| G9A G38A C62U | 0.939 |
| G9A U53A A65C A70C | ≤ 0.5 |
| G9A G56A C62U G67A | 0.525 |
| G9A C24G C34G A69U | 0.533 |
| G9A C30G G68U | ≤ 0.5 |
| U8G U35G A70C | 0.536 |
| G9A C11U C29G | 0.609 |
| G9A A40U C62G | 0.593 |
| G9C A15C C29A G58A C61G A70U | ≤ 0.5 |
| G9A G10A A21G G56A A65U | ≤ 0.5 |
| G9A C24A U59A | ≤ 0.5 |
| G9A A45U U64C | 0.57 |
| G9A G38C | 0.758 |
